Source: ChEMBL document CHEMBL1154421, “In vitro suppression of K65R reverse transcriptase-mediated tenofovir- and adefovir-5'-diphosphate resistance conferred by the boranophosphonate derivatives” (Antimicrob Agents Chemother, 2007)
pIC50, pKd: −log10 of the molar value.

Key:
[1] = molecular target: Human immunodeficiency virus type 1 reverse transcriptase (Human immunodeficiency virus 1) (UniProt Q72547); assay: Binding affinity to HIV1 wild type reverse transcriptase p66/p51 assessed as ratio of catalytic rate constant to Kd for dATP to drug by gel electrophoresis
How it was run: (§1)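 Pre-steady-state single-nucleotide incorporation, rapid quench over 10 ms to 30 s. Primer is a 5'-32P-labelled 21-mer annealed to a 31-mer DNA template. Products resolved on 14% acrylamide/8 M urea gels and phosphorimaged. kpol and Kd fitted to a hyperbola.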

[2] = molecular target: T1, Human immunodeficiency virus type 1 reverse transcriptase (Human immunodeficiency virus 1, UniProt Q72547); assay: Inhibition of HIV1 wild type reverse transcriptase p66/p51 expressed in Escherichia coli using calf thymus DNA substrate
How it was run: (§2)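 Recombinant p66/p51 RT, coexpressed with HIV-1 protease in E. coli, affinity-purified and active-site titrated. Reactions used 10 nM RT, 250 µg/ml activated calf thymus DNA and 5 µM each dNTP with [3H]dATP (100 µCi/mmol), run for 15 min across increasing inhibitor. Samples spotted in duplicate on DE81 discs, washed in 0.3 M ammonium formate pH 8.0 and ethanol, then scintillation counted. IC50 averaged from at least three independent experiments.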

[3] = molecular target: T2, Human immunodeficiency virus type 1 reverse transcriptase (Human immunodeficiency virus 1, UniProt Q72547, K65R); assay: Inhibition of HIV1 reverse transcriptase p66/p51 K65R mutant expressed in Escherichia coli using calf thymus DNA substrate; how it was run: as §2
[4] = test system: Human immunodeficiency virus 1; assay: Ratio of IC50 for HIV1 reverse transcriptase p66/p51 K65R mutant to IC50 for HIV1 wild type reverse transcriptase; how it was run: as §2
[5] = molecular target: T1, Human immunodeficiency virus type 1 reverse transcriptase; assay: Binding affinity to HIV1 wild type reverse transcriptase p66/p51 expressed in Escherichia coli assessed as incorporation of drug to DNA by gel electrophoresis; how it was run: as §1
[6] = molecular target: T2, Human immunodeficiency virus type 1 reverse transcriptase; assay: Binding affinity to HIV1 recombinant reverse transcriptase p66/p51 K65R mutant expressed in Escherichia coli assessed as incorporation of drug to DNA by gel electrophoresis; how it was run: as §1
[7] = molecular target: Human immunodeficiency virus type 1 reverse transcriptase (Human immunodeficiency virus 1) (UniProt Q72547); assay: Binding affinity to wild type reverse transcriptase assessed as ratio of catalytic rate constant to Kd for incorporation of drug to DNA by gel electrophoresis; how it was run: as §1
[8] = test system: Human immunodeficiency virus type 1 reverse transcriptase (Human immunodeficiency virus 1), Q72547 [K65R]; assay: Binding affinity to HIV1 recombinant reverse transcriptase p66/p51 K65R mutant expressed in Escherichia coli assessed as ratio of catalytic rate constant to Kd for incorporation of drug to DNA by gel electrophoresis; how it was run: as §1
[9] = molecular target: Human immunodeficiency virus type 1 reverse transcriptase (Human immunodeficiency virus 1) (UniProt Q72547); assay: Inhibition of HIV1 wild type reverse transcriptase p66/p51 DNA polymerase activity assessed as formation of terminated DNA products; parameters: concentration or dose not given beside the values; details: concentration not given here
[10] = test system: Human immunodeficiency virus 1; assay: Inhibition of HIV1 […] reverse transcriptase p66/p51 R72A mutant DNA polymerase activity assessed as formation of terminated DNA products; details: concentration not given here
How it was run: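 Polymerization rate gel assay with WT or R72A RT (50 nM) and 25 nM 5'-labelled oligo(dA)21 annealed to poly(rU)31, in RT buffer at 37°C. Extension followed over the first seconds with dATP or analogues. Products separated by denaturing gel electrophoresis and autoradiographed.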

[11] = test system: Human immunodeficiency virus type 1 reverse transcriptase (Human immunodeficiency virus 1), Q72547 [K65R]; assay: Binding affinity to HIV1 recombinant reverse transcriptase p66/p51 K65R mutant assessed as ratio of catalytic rate constant to Kd for dATP to drug by gel electrophoresis; how it was run: as §1

Work on `C[C@H](Cn1cnc2c(N)ncnc21)OCP(=O)(O)OP(=O)(O)OP(=O)(O)O` yielded a Ratio [1] of 21.9, a pIC50 [2] of 4.66 and a pIC50 [3] of 3.77. For the same compound, the Ratio IC50 [4] was 8, the pKd [5] was 4.64 and the pKd [6] was 4.74. For the same compound, the Ratio [7] was 0.3, the Ratio [8] was 0.02 and the inhibition [9] was 74%. It also gave an inhibition [10] of 0.2% and a Ratio [11] of 97.8.

`BP(=O)(CO[C@H](C)Cn1cnc2c(N)ncnc21)OP(=O)(O)OP(=O)(O)O` (some centres undefined) showed a Ratio [1] of 9.6, a pIC50 [2] of 4.84 and a pIC50 [3] of 4.74. It also gave a Ratio IC50 [4] of 1.2, a pKd [5] of 4.48 and a pKd [6] of 4.46. The Ratio [7] was 0.7, the Ratio [8] was 0.17 and the inhibition [9] was 74%. It also gave an inhibition [10] of 45% and a Ratio [11] of 10.

Compound `BP(=O)(COCCn1cnc2c(N)ncnc21)OP(=O)(O)OP(=O)(O)O` (centres undefined) has a Ratio [1] of 21.7, a pIC50 [2] of 4.77 and a pIC50 [3] of 4.92. For the same compound, the Ratio IC50 [4] was 0.7, the pKd [5] was 5.19 and the pKd [6] was 5.15. It also gave a Ratio [7] of 0.3, a Ratio [8] of 0.2 and an inhibition [9] of 69%. The inhibition [10] was 53% and the Ratio [11] was 8.8.

`Nc1ncnc2c1ncn2[C@H]1C[C@H](O)[C@@H](COP(=O)(O)OP(=O)(O)OP(=O)(O)O)O1` was tested, and the pKd [5] was 5.12, the pKd [6] was 5.16 and the Ratio [7] was 6.7. For the same compound, the Ratio [8] was 1.7 and the inhibition [9] was 75%.

`Nc1ncnc2c1ncn2CCOCP(=O)(O)OP(=O)(O)OP(=O)(O)O` [ADEFOVIR DIPHOSPHATE] was tested, and the Ratio [1] was 7.7, the pIC50 [2] was 5.08 and the pIC50 [3] was 4.28. It also gave a Ratio IC50 [4] of 6, a pKd [5] of 5.10 and a pKd [6] of 5.11. It also gave a Ratio [7] of 0.9, a Ratio [8] of 0.1 and an inhibition [9] of 72%. It also gave an inhibition [10] of 1.6% and a Ratio [11] of 17.9.
